The list is not random: actives were taken first. Their share in the collection is about 3.5%.
MrgX1 ag = human MrgX1 receptor agonism, primary screen | MrgX1-HEK293 cells, Fluo-4 calcium fluorescence, agonist mode; stronger effect = higher value | B-score at 10 µM | 310,000 tested, 0.44% active | AID 588627;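 active = calcium response B-score plate-corrected fluorescence ratio at least 3 library SD, with starting fluorescence B-score inside 5 SD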
Target sequence (Q96LB2 whole entry, looked up): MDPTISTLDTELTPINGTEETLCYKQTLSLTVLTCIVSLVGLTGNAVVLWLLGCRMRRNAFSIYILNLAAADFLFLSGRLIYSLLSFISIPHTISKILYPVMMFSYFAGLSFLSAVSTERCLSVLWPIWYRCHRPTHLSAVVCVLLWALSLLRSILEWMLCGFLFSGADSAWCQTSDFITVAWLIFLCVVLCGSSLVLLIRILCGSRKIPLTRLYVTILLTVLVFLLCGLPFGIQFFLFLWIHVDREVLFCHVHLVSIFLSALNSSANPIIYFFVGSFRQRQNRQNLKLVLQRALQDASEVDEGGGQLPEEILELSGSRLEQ
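Test system: HEK293 cells stably expressing human MrgX1 receptor; amount: 15,000 cells per well; doses: compound delivered in addition one of three; times: overnight plating before 1 h dye loading; detection: Fluo-4 NW calcium-flux fluorescence, kinetic read; read-out basis: B-scored fluorescence response ratio; controls: positive and negative controls per plate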
MrgX1 antagonist = human MrgX1 receptor antagonism, primary screen; AID 588676; MRGX1-HEK293 calcium flux, Fluo-4, BAM8-22 antagonism; stronger effect = lower value; B-score at 10 µM; Q96LB2; 310,000 tested, 1.3% active;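 active = calcium-response B-score plate-corrected more than 3 library SD below zero, starting fluorescence within 5 deviations, no agonist response on first addition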;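 note: peak minus trough fluorescence over baseline after final BAM8-22 challenge near maximal dose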
RGS4 block = human RGS4 inhibition; P49798; 310,000 tested, 0.45% active; AID 463165; HEK293 M3R/RGS4 inducible, Fluo-4 calcium flux; stronger effect = higher value; triggered by carbachol at its EC20; B-score at 10 µM;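 active = B-score, a plate-corrected calcium signal, over three deviations above library mean, with baseline fluorescence within five deviations of library mean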;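 note: RGS4 expression induced by doxycycline in cells with stable M3 receptor; B-score is computed from the integrated fluorescence ratio over baseline after carbachol; higher B-score means a larger calcium signal and so more RGS4 inhibition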
Target sequence (P49798 whole entry, looked up): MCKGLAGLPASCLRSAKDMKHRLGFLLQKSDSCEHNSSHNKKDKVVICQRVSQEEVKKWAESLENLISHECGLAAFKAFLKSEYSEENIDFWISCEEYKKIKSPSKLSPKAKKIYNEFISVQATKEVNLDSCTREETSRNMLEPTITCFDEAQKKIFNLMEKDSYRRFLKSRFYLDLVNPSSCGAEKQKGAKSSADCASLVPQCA
RGS4 pot = RGS4 potentiation or activation; B-score at 10 µM; HEK293 M3R/inducible RGS4, carbachol calcium flux Fluo4; stronger effect = lower value; 310,000 tested, 0.92% active;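 active = B-score of the integrated calcium signal more than 4 SD below the library mean, with starting fluorescence not abnormally high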;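 note: negative B-score means reduced calcium response which marks RGS4 activation or potentiation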
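Material: M3R-expressing HEK293 line, RGS4 induced by doxycycline | Schedule: Overnight RGS4 induction, 30 min dye load 37 °C, 20 min compound RT | Measured by: Fluo4 fluorescence kinetic imaging of calcium | Read-out: Integrated calcium ratio converted to B score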
MrgX1 allo act = allosterically activates human MrgX1 receptor signaling | MrgX1-HEK293, Fluo-4 calcium flux, FDSS; stronger effect = higher value | B-score at 10 µM | 310,000 tested, 0.63% active | AID 588675;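 active = plate-corrected calcium response at least 3 library SD above typical, normal starting fluorescence, not activating the receptor alone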;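 note: compound read alongside a low EC10 to EC30 dose of BAM8-22 agonist; peak minus trough fluorescence over baseline measured at the second addition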
MrgX1 ant reconf = reconfirmed antagonist of human MrgX1 receptor signaling; remaining BAM8-22 calcium response % of control (stronger effect = lower value), % at 10 µM; shares compounds with MrgX1 antagonist; 2,300 tested, 19% active; MrgX1-HEK293, BAM8-22 calcium flux, Fluo-4; stronger effect = lower value; AID 602420;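 active = remaining agonist calcium response no higher than 100% minus 3 SD of agonist-only control wells, with starting fluorescence near control levels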;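 note: agonist BAM8-22 given at a near maximal EC90 to ECmax level; peak minus minimum fluorescence divided by baseline after agonist addition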
HEK293 Ca flux = MrgX1 antagonist counter-screen hit in parental HEK293 cells. AID 624111. fluorescence ratio F(max-min)/F0 at 10 µM. shares compounds with MrgX1 antagonist. 4,000 tested, 2% active. Fluo-4 calcium fluorescence, FDSS;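 active = duplicate-averaged calcium fluorescence ratio at least three times the standard deviation of buffer wells, a nonspecific response in parental cells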
HEK293 Ca counter = counter-screen for MrgX1 allosteric activators: effect in parental HEK293 cells | fluorescence ratio F(max-min)/F0 at 10 µM | shares compounds with MrgX1 antagonist | 4,000 tested, 0.4% active | parental HEK293 calcium flux, Fluo-4 fluorescence ratio; stronger effect = higher value | AID 624114;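 active = calcium fluorescence ratio, averaged over duplicates, at least 3 SD of the buffer-well ratio, meaning a nonspecific response in receptor-free cells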;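 note: untransfected parental HEK293 lacking MrgX1 used as counterscreen for MrgX1 allosteric activators; fluorescence change taken during the second addition on a kinetic imager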
HEK293 Ca cntr2 = MrgX1 activator counter-screen hit in parental HEK293 cells | shares compounds with MrgX1 antagonist | Fluo-4 calcium fluorescence (FDSS); stronger effect = higher value | fluorescence ratio F(max-min)/F0 at 10 µM | 4,000 tested, 8.7% active;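 active = calcium fluorescence ratio at least three times the spread of buffer wells, meaning a non-specific response in parental cells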
Numbers stand for hits; – = inactive; · = not tested or not shown; ! = not active in a repeat.

SMILES	MrgX1 ag	MrgX1 antagonist	RGS4 block	RGS4 pot	MrgX1 allo act	MrgX1 ant reconf	HEK293 Ca flux	HEK293 Ca counter	HEK293 Ca cntr2
N#CCSc1nnc(Cc2cccs2)n1C1CCCCC1	–	-4.7	–	–	–	–	–	–	–
O=c1c2ccc([N+](=O)[O-])cc2ncn1CCOc1cccc(Br)c1	–	–	–	–	–	·	·	·	·
O=c1ccc(Oc2nc(N3CCCCC3)nc(N3CCCCC3)n2)n[nH]1	–	-5.5	–	–	–	–	–	–	–
COC(=O)/C(=C\Nc1ccccc1N)c1ncc(C(F)(F)F)cc1Cl	–	-4.5	–	–	–	–	–	–	–
CCCn1c(SCc2ccccn2)nc2c1c(=O)n(C)c(=O)n2C	–	-7.8	–	–	–	–	–	–	–
CCCC(=O)N1CCN(c2ccc(NC(=O)c3cccs3)cc2Cl)CC1	–	–	–	–	–	·	·	·	·
O=C(NNc1c(Cl)cccc1Cl)c1cccs1	–	–	–	–	–	·	·	·	·
Cc1ccc(CC(=O)Nc2ccc(S(=O)(=O)Nc3ncccn3)cc2)cc1	–	–	–	–	–	·	·	·	·
Cc1noc(NS(=O)(=O)c2ccc(NC(=O)c3ccc(N4C(=O)c5ccccc5C4=O)cc3)cc2)c1C	–	–	–	–	–	·	·	·	·
COc1ccc(OCC(=O)Nc2ccc3c(c2)nc(CCNC(C)=O)n3C)cc1	–	–	–	–	–	·	·	·	·
COc1ccc(C(=O)Nc2ccccc2C(=O)Nc2ccncc2)cc1	–	–	–	–	–	·	·	·	·
CC[C@]1(c2ccccc2)C(=O)N(C(=O)OC)N1C(=O)OC	–	–	–	–	–	·	·	·	·
CCOC(=O)c1cnc(SC)nc1Oc1cccc(NS(=O)(=O)c2ccccc2)c1	–	–	–	–	–	·	·	·	·
CN1CCN(S(=O)(=O)c2cccc(C(=O)Nc3ccccc3N3CCCC3)c2)CC1	–	-4.6	–	–	–	–	–	–	–
CCOc1ccc(NC(=O)CN2CCN(S(=O)(=O)c3ccc(Cl)cc3)CC2)cc1	–	-4.52	–	–	–	–	–	–	–
O=C(NC(NC(=S)Nc1cc(Cl)ccc1Cl)C(Cl)(Cl)Cl)c1ccco1 (stereo not given)	–	-5.8	–	–	–	60%	–	–	–
CCOc1ccc(C(=O)/C=C/Nc2ccc(S(=O)(=O)Nc3onc(C)c3C)cc2)cc1	–	–	–	–	–	·	·	·	·
CC(C)C1Cc2c(sc3ncnc(NN)c23)CO1 (stereo not given)	–	–	–	–	–	·	·	·	·
Cc1cc(-c2ccccc2)[nH]c(=O)c1S(=O)(=O)c1ccc(Cl)cc1	–	-9	–	–	–	–	–	–	–
CCOC(=O)Cc1csc(NC(=O)c2sc3nc4cc(C)ccc4cc3c2N)n1	–	-6.4	–	–	–	–	–	–	–
Cc1ccc(OCC(=O)N2CCc3ccccc3C2)cc1	–	–	–	–	–	·	·	·	·
O=C(OCn1nnc2ccccc2c1=O)C1CCCCC1	–	-10	–	–	–	–	–	–	–
CC1(C)C(C=C(Cl)Cl)C1C(=O)N1CCN(c2ccccc2)CC1 (stereo not given)	–	-6.59	–	–	–	–	–	–	–
COC(=O)c1ccc(NCN2C(=O)C3C4CCC(C4)C3C2=O)cc1 (stereo not given)	–	-5.6	–	–	–	–	–	–	–
COc1ccc(N(CC(=O)NCc2ccccc2)S(=O)(=O)c2c(C)nn(C)c2C)cc1	–	-6.56	–	–	–	–	–	–	–
SMILES	MrgX1 ag	MrgX1 antagonist	RGS4 block	RGS4 pot	MrgX1 allo act	MrgX1 ant reconf	HEK293 Ca flux	HEK293 Ca counter	HEK293 Ca cntr2
Cc1ccccc1-c1nc2sc3c(c2c(=O)o1)CCC3	–	–	–	–	–	·	·	·	·
COc1ccc(CC(=O)NCC(=O)Nc2ccccc2Br)cc1	–	-6	–	–	–	–	–	–	–
COC(=O)c1cc(OC)c(OC)cc1NC(=S)NC(=O)c1ccco1	–	–	–	–	–	·	·	·	·
COc1ccc(CCNc2nc(-c3cccnc3)nc3ccccc23)cc1OC	–	–	–	–	–	·	·	·	·
Cc1cc(Nc2ccccc2)n(-c2ccc(C(=O)O)cc2)n1	–	-4.5	–	–	–	–	–	–	–
Cn1c(NNC(=O)C2CCCCC2)cc(=O)n(C)c1=O	–	–	–	–	–	·	·	·	·
O=C(C[n+]1ccc(-c2ccccc2)cc1)Nc1ccc([N+](=O)[O-])cc1	–	–	–	–	–	·	·	·	·
CCn1nc(C)c(CNC(=O)c2cc(COc3ccc(C)nc3)on2)c1C	–	–	–	–	–	·	·	·	·
Cc1ccc(N2C(=O)CS/C2=N\C(=S)Nc2ccccc2)cc1	–	–	–	–	–	·	·	·	·
COc1ccc(CCNC(=S)NCCc2ccc(OC)c(OC)c2)cc1OC	–	–	–	–	–	·	·	·	·
Cn1ccsc1=NC(=O)c1ccc(OC(F)(F)F)cc1	–	–	–	–	–	·	·	·	·
CCOC(=O)c1sc(N=NC2=C(O)CC(C)(C)CC2=O)c(C(=O)OCC)c1C	–	–	–	–	–	·	·	·	·
Cc1cc(C(=O)NNC(=O)CN2C(=O)NC(C)(c3ccccc3)C2=O)c(C)o1 (stereo not given)	–	–	–	–	–	·	·	·	·
COc1ccc2nc(-c3ccc(F)cc3)sc2c1	–	-4.6	–	–	–	–	–	–	–
Cc1nnc(NC(=O)CSc2ccc(-c3cccnc3)nn2)s1	–	-5.6	–	–	–	–	–	–	–
COc1ccc(-c2noc(N3CCCC(C(=O)Nc4ccc(F)cc4F)C3)n2)cc1 (stereo not given)	–	-4.6	–	–	–	–	–	–	–
NC(=O)Cn1c(=O)n(CC(=O)N2CCCCC2)c(=O)c2sccc21	–	–	–	–	–	·	·	·	·
CCOc1ccc(NC(=O)C(c2ccccn2)N(C(=O)CCl)c2ccc(F)cc2)cc1 (stereo not given)	–	–	–	–	–	·	·	·	·
C=CCNC(=O)COC(=O)c1ccc(C)c(NC(=O)c2ccco2)c1	–	-7.6	–	–	–	–	–	–	–
CCOC(=O)CNc1c(N2CCN(c3ccccn3)CC2)c(=O)c1=O	–	-6.5	–	–	–	–	–	–	–
COc1cc2cc(C(=O)O)[nH]c2c(OC)c1OC	–	-5.7	–	–	–	–	–	–	–
CSc1ccc(C(=O)N2CCC(CCC(=O)NC3CC3)CC2)cc1	–	–	–	–	–	·	·	·	·
Cc1cc(C)c2cc3c(ccn3C3OC[C@H](O)[C@H](O)[C@H]3O)cc2n1 (stereo not given in full)	–	-6.4	–	–	–	–	–	–	–
CC(C)NS(=O)(=O)c1ccc(OCC(=O)N2CCc3ccccc3C2)cc1	–	–	–	–	–	·	·	·	·

Compound activity deposited in PubChem by Johns Hopkins Ion Channel Center.
